Test results as given in ChEMBL document CHEMBL3779771, “Chiral Dihydrobenzofuran Acids Show Potent Retinoid X Receptor-Nuclear Receptor Related 1 Protein Dimer Activation” (J Med Chem, 2016).
Activity calls are given as the source filed them. No cut-off for these calls is given here.

Legend:
[1] = molecular target: T1, Retinoic acid receptor RXR-alpha (Homo sapiens) (UniProt P19793); assay: Agonist activity at Renilla luciferase/GFP2-tagged RXRalpha homodimer (unknown origin) expressed in HEK293T cells by BRET2 assay relative to bexarotene; format: cell-based; settings: HEK-293T
T1 sequence (whole entry): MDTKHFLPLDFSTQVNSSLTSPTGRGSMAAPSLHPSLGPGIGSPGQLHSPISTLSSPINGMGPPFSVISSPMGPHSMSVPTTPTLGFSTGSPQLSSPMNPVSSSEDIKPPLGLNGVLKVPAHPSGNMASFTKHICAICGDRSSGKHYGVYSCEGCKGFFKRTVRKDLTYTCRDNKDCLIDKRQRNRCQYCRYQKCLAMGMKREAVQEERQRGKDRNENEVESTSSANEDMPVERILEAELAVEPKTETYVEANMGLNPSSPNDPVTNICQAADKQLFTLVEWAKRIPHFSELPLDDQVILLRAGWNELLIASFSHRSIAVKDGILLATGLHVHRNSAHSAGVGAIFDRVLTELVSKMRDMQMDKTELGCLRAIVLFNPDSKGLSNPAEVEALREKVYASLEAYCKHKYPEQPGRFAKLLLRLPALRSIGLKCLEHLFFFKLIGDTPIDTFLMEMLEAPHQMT
Method in brief: (§1)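 BRET2 assay with RXR and Nurr1 receptors tagged with GFP and Renilla luciferase, run in whole cells. Potency is given as pEC50, the negative log of molar EC50. Agonist efficacy is expressed relative to bexarotene, set at 100%. Values are mean ± SD of at least three independent experiments.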

[2] = molecular target: T1, Retinoic acid receptor RXR-alpha (Homo sapiens); assay: (§2) Agonist activity at histidine-tagged ligand binding domain of human RXRalpha expressed in Escherichia coli BL21 (DE3) by luciferase reporter gene assay
[3] = molecular target: T2, Nuclear receptor subfamily 4 group A member 2/Retinoic acid receptor RXR-alpha (Homo sapiens, UniProt P19793+P43354); assay: Agonist activity at Renilla luciferase/GFP2-tagged RXRalpha/Nurr1 (unknown origin) expressed in HEK293T cells by BRET2 assay relative to bexarotene; format: cell-based; settings: HEK-293T; method in brief: as §1
[4] = molecular target: T2, Nuclear receptor subfamily 4 group A member 2/Retinoic acid receptor RXR-alpha; assay: Agonist activity at Renilla luciferase/GFP2-tagged RXRalpha/Nurr1 (unknown origin) expressed in HEK293T cells by BRET2 assay; format: cell-based, HEK-293T
[5] = molecular target: T3, Retinoic acid receptor RXR-alpha (Homo sapiens, UniProt P19793); assay: as §2
T3 sequence (P19793 whole entry): T1 sequence (whole entry)

[6] = molecular target: T1, Retinoic acid receptor RXR-alpha (Homo sapiens); assay: Agonist activity at histidine-tagged ligand binding domain of human RXRalpha expressed in Escherichia coli BL21 (DE3) by luciferase reporter gene assay relative to bexarotene
[7] = molecular target: T3, Retinoic acid receptor RXR-alpha; assay: Agonist activity at Renilla luciferase/GFP2-tagged RXRalpha homodimer (unknown origin) expressed in HEK293T cells by BRET2 assay; format: cell-based, HEK-293T
[8] = molecular target: T4, Estrogen receptor (Homo sapiens) (UniProt P03372); assay: Activation of estrogen receptor (unknown origin)
T4 sequence (whole entry): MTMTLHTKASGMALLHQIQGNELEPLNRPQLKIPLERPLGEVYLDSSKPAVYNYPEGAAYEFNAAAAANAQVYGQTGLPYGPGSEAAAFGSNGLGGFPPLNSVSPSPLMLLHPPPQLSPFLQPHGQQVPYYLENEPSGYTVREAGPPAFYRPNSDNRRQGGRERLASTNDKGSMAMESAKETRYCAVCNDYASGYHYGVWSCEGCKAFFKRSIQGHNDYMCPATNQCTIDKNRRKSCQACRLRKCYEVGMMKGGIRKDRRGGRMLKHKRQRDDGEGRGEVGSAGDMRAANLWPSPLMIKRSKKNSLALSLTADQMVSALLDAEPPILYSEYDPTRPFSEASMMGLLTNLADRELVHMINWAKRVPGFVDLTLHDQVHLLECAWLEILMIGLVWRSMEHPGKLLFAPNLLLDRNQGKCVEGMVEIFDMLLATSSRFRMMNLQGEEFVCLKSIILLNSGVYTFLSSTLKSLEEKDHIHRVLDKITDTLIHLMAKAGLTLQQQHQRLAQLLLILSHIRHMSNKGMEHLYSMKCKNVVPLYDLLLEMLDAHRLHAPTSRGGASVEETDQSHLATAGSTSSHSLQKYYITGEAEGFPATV

[9] = molecular target: Retinoic acid receptor (Homo sapiens) (UniProt P13631+P10826+P10276); assay: Activation of RAR (unknown origin); format: protein assay
Homo sapiens = species: Homo sapiens; assay: Selectivity ratio of EC50 for Renilla luciferase/GFP2-tagged RXRalpha homodimer (unknown origin) to EC50 for Renilla luciferase/GFP2-tagged RXRalpha/Nurr1 (unknown origin)

T2 sequence (P43354 whole entry, one chain of several): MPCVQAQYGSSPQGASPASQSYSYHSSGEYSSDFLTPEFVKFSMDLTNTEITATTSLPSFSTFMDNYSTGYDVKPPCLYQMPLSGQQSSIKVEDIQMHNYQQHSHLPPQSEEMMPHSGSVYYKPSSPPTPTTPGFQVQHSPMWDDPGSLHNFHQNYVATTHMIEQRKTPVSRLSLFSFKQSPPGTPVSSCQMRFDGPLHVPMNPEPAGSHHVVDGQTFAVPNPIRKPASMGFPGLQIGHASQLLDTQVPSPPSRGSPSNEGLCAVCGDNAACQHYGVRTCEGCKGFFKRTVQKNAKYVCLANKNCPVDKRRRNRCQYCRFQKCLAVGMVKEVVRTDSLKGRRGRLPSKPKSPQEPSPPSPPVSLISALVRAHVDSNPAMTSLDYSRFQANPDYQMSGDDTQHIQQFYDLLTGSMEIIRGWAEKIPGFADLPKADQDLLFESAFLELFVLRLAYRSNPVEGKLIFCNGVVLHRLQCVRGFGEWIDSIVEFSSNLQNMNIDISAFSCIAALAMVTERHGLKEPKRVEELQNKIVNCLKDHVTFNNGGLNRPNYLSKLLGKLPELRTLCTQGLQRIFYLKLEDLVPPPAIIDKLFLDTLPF
Retinoic acid receptor (Homo sapiens), sequence (P10276 whole entry, looked up): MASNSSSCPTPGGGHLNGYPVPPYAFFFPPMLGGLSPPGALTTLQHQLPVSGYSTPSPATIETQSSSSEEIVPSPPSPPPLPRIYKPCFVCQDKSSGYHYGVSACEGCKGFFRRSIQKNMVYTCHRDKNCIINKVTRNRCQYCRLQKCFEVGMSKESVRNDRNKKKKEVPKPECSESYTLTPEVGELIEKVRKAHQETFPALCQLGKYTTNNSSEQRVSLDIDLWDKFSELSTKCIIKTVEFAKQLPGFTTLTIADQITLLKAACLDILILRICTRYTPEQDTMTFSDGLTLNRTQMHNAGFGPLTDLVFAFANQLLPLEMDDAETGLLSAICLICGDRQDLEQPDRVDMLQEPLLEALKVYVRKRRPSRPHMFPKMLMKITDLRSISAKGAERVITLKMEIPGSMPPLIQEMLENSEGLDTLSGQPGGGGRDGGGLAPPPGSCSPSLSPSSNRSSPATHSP
Retinoic acid receptor (Homo sapiens), sequence (P10826 whole entry, looked up): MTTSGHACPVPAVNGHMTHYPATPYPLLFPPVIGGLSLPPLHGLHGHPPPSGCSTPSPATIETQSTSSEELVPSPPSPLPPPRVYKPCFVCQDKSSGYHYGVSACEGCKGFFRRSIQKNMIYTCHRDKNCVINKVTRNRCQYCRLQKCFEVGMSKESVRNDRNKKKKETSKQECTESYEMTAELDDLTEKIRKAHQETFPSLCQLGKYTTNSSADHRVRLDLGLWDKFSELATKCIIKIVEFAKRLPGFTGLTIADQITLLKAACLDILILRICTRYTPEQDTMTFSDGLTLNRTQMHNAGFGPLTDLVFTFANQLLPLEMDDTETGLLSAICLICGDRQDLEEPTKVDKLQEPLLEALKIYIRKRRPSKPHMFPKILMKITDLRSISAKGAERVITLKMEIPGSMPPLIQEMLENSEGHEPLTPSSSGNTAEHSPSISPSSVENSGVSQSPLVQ
Retinoic acid receptor (Homo sapiens), sequence (P13631 whole entry, looked up): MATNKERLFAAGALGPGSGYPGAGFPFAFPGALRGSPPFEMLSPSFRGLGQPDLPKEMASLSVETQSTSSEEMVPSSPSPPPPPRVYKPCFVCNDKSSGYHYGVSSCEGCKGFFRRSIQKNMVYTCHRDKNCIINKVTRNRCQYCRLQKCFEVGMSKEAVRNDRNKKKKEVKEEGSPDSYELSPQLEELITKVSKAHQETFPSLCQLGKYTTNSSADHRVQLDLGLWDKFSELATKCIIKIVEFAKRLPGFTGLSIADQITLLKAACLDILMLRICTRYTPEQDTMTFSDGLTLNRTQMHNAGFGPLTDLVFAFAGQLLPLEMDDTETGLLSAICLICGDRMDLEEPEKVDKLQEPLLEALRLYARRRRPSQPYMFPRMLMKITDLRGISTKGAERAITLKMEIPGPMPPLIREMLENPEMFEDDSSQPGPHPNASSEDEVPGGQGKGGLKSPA

Efficacy [1]	pEC50 [2]	Efficacy [3]	EC50 [4]	EC50 [5]	Efficacy [6]	EC50 [7]	Activity [8]	Activity [9]	Ratio EC50 (Homo sapiens)	Compound
inactive	inactive	92%	> 3160 nM	–	–	–	–	–	–	CC1(C)CCC(C)(C)c2cc3c(cc21)O[C@H]1CCCC[C@@]31c1ccc(C(=O)O)cc1
–	–	–	–	126 nM	47%	–	inactive	inactive	–	CC1(C)CCC(C)(C)c2cc3c(cc21)O[C@H]1CCCCC[C@@]31c1ccc(C(=O)O)cc1 (racemic)
–	–	–	–	50.1 nM	96%	–	inactive	inactive	–	CC1(C)CCC(C)(C)c2cc3c(cc21)OC1CCCCC31c1ccc(C(=O)O)cc1 (racemic)
–	inactive	–	–	–	–	–	–	–	–	CC1(C)CCC(C)(C)c2cc3c(cc21)O[C@H]1CCCCC[C@]31c1ccc(C(=O)O)cc1 (racemic)
–	–	–	–	50.1 nM	88%	–	inactive	inactive	–	CC1(C)CCC(C)(C)c2cc3c(cc21)OC1CCCCC31c1ccc(C(=O)O)c(F)c1 (racemic)
inactive	–	49%	501 nM	1000 nM	59%	–	–	–	–	CC1(C)CCC(C)(C)c2cc3c(cc21)O[C@H]1CCC[C@@]31c1ccc(C(=O)O)cc1

Second part, the molecule before the results:

Compound	Efficacy [1]	pEC50 [2]	Efficacy [3]	EC50 [4]	EC50 [5]	Efficacy [6]	EC50 [7]	Activity [8]	Activity [9]	Ratio EC50 (Homo sapiens)
CC1(C)CCC(C)(C)c2cc3c(cc21)OC1CCCCC31c1ccc(O)cc1 (racemic)	–	inactive	–	–	–	–	–	–	–	–
CC1(C)CCC(C)(C)c2cc3c(cc21)O[C@@H]1CCCC[C@]31c1ccc(C(=O)O)cc1	80%	–	96%	12.6 nM	20 nM	94%	15.8 nM	–	–	–
CC1(C)CCC(C)(C)c2cc3c(cc21)OC1CCCC31c1ccc(C(=O)O)cc1 (racemic)	–	–	–	–	25.1 nM	65%	–	inactive	inactive	–
CC1(C)CCC(C)(C)c2cc3c(cc21)O[C@@H]1CCC[C@]31c1ccc(C(=O)O)cc1	85%	–	111%	12.6 nM	6.31 nM	119%	25.1 nM	–	–	3
